For 1 molecule, inhibition, Activity and IC50 results are on record in ChEMBL document CHEMBL5500386, “Design, synthesis and bioactivity evaluation of 4-hydroxycoumarin derivatives as potential anti-inflammatory agents against acute lung injury and colitis” (Eur J Med Chem, 2024).

The test system of series [1] is J774.A1. The experiment in a line: Inhibition of LPS-induced NF-kappaB activation in mouse J774.A1 cells assessed as reduction in IkappaBalpha degradation at 5 to 20 uM pretreated for 2 hrs followed by LPS stimulation and measured after 30 mins by Western blot analysis. In kind it is cell-based. Particulars: dose 5-20 µM, time 2.5 hrs. In a few lines:
(§1)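 J774A.1 macrophages pretreated with 20, 10 or 5 μM for 2 h, then LPS 0.5 μg/mL for 30 min. RIPA lysates quantified by Bradford. 40 μg run on 12.5 % SDS-PAGE and transferred to PVDF. Blocked 1.5 h in BSA, primary antibody overnight at 4 °C, secondary 2 h at room temperature, detected by ECL.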

Series [2] relates to Mus musculus. The experiment in a line: Protection against LPS-induced C57BL/6 mouse model of acute lung injury assessed as reduction in interstitial edema in lungs at 20 mg/kg, po administered 3 times for every 12 hrs followed by LPS stimulation at 5 mg/kg and measured after 6 hrs by immunohistochemical staining based analysis. Particulars: time 30.0 hrs. In kind it is functional, organism-based. Summed up:
(§2)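 LPS-induced ALI in C57BL/6 mice: 20 mg/kg orally three times at 12 h intervals, then intratracheal LPS 5 mg/kg, lungs taken at 6 h. F4/80 IHC: xylene deparaffinisation, citrate pH 6 retrieval for 25 min, primary antibody at 4 °C for 12 h, secondary 1:2000, DAB and hematoxylin. Viewed at ×20.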

Series [3] deals with Mus musculus. The experiment in a line: Antiinflammatory activity in DSS-induced male C57BL/6 mouse model of inflammatory bowel disease assessed as increase in body weight at 20 mg/kg, IG administered with compound and DSS for 7 days followed by DSS replacement with distilled water for 3 days. In kind it is functional, organism-based. Particulars: time 10.0 day.
For series [4], the system named is THP-1. The experiment in a line: Antiinflammatory activity in LPS-induced human THP-1 cells assessed as inhibition of IL-6 production pretreated for 30 mins followed by LPS stimulation and measured after 24 hrs by ELISA. It is filed as functional, cell-based. Summed up: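 Cells pretreated 30 min with a gradient of concentrations (2.5–10 μM range) or DMSO, then given LPS 0.5 μg/mL for 24 h. IL-6 in medium measured by ELISA and normalised to living cell number by MTT. Expressed as % of the LPS group, mean ± SEM of triplicates. IC50 taken from the concentration-response.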

For series [5], the system named is Mus musculus. The experiment in a line: Antiinflammatory activity in DSS-induced male C57BL/6 mouse model of inflammatory bowel disease assessed as decrease in disease index at 20 mg/kg, IG administered with compound and DSS for 7 days followed by DSS replacement with distilled water for 3 days. Particulars: time 10.0 day. In kind it is functional, organism-based.

For series [6], the target named is T1, Inhibitor of nuclear factor kappa-B kinase subunit beta (Homo sapiens) (UniProt O14920).
T1 sequence (whole entry): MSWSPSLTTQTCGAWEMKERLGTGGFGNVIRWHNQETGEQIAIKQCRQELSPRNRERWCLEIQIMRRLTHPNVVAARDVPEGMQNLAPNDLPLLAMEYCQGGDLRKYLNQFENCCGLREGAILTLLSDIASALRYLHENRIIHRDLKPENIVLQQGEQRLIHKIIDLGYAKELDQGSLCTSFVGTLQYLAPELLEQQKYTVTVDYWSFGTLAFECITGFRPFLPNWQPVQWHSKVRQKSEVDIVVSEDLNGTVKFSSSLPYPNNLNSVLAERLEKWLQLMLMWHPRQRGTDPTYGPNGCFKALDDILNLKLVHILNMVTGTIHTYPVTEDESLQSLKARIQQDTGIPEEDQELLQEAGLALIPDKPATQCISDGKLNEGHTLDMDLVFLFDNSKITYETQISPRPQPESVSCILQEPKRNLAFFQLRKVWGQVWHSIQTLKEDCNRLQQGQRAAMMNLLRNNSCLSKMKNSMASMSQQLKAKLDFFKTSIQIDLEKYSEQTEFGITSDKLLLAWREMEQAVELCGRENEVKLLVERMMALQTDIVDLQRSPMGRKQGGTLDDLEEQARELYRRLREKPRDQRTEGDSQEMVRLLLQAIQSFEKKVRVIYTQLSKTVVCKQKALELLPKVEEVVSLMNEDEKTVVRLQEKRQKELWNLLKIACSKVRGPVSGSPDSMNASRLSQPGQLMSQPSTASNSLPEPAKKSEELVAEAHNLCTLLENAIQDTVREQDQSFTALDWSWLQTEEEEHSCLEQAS
The experiment in a line: Inhibition of IKKbeta (unknown origin) at 10 uM relative to control.

Series [7] relates to Mus musculus. The experiment in a line: Antiinflammatory activity in DSS-induced male C57BL/6 mouse model of inflammatory bowel disease assessed as reduction in red and white pulp merging in spleen at 20 mg/kg, IG administered with compound and DSS for 7 days followed by DSS replacement with distilled water for 3 days by H and E staining based analysis. In kind it is functional, organism-based. To be noted: time 10.0 day.

The test system of series [8] is Mus musculus. The experiment in a line: Protection against LPS-induced C57BL/6 mouse model of acute lung injury assessed as reduction in immune markers in lungs at 20 mg/kg, po administered 3 times for every 12 hrs followed by LPS stimulation at 5 mg/kg and measured after 6 hrs by H and E staining based analysis. It is filed as functional, organism-based. Particulars: time 30.0 hrs. In a few lines: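 LPS-induced ALI in C57BL/6 mice: 20 mg/kg orally three times at 12 h intervals, then intratracheal LPS 5 mg/kg, killed at 6 h. Lungs paraffin-embedded, cut into 5 μm sections and H&E stained. Viewed at ×20.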

Series [9] relates to J774.A1. The experiment in a line: Cytotoxicity against mouse J774.A1 cells assessed as reduction in cell viability at 10 uM measured after 24 hrs by MTT assay. In kind it is toxicity, cell-based. To be noted: j774.a1, 24 h. Summed up: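 J774A.1 cells seeded and incubated 24 h, then exposed to 10 μM compound for 24 h. MTT (5.0 mg/mL) added as 10 % for 4 h, formazan dissolved in DMSO with 30 min shaking, absorbance read at 490 nm. Expressed as % of control.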

Series [10] relates to Mus musculus. The experiment in a line: Protection against LPS-induced C57BL/6 mouse model of acute lung injury assessed as reduction in destruction of the alveolar cell structure at 20 mg/kg, po administered 3 times for every 12 hrs followed by LPS stimulation at 5 mg/kg and measured after 6 hrs by immunohistochemical staining based analysis. It is filed as functional, organism-based. To be noted: time 30.0 hrs. In a few lines:
as §2

The test system of series [11] is Mus musculus. The experiment in a line: Protection against LPS-induced C57BL/6 mouse model of acute lung injury assessed as reduction in IL-6 level in serum at 20 mg/kg, po administered 3 times for every 12 hrs followed by LPS stimulation at 5 mg/kg and measured after 6 hrs by ELISA. To be noted: time 30.0 hrs. It is filed as functional, organism-based. Summed up: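 C57BL/6 mice, 6 per group. Gavaged at 20 mg/kg three times at 12 h intervals; controls received saline, and dexamethasone 20 mg/kg served as reference. After the last dose, LPS 5 mg/kg given intratracheally. At 6 h, blood collected for serum IL-6 by ELISA. Left lung lavaged with 3 × 200 μL saline, and BALF assayed for IL-6, total protein and neutrophil count. Mean ± SEM, n = 6.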

For series [12], the system named is Mus musculus. The experiment in a line: Protection against LPS-induced C57BL/6 mouse model of acute lung injury assessed as reduction in immune markers at 20 mg/kg, po administered 3 times for every 12 hrs followed by LPS stimulation at 5 mg/kg and measured after 6 hrs by immunohistochemical staining based analysis. In kind it is functional, organism-based. Particulars: time 30.0 hrs. In a few lines:
as §2

Series [13] concerns J774.A1. The experiment in a line: Inhibition of LPS-induced MAPK activation in mouse J774.A1 cells assessed as reduction in p38 phosphorylation at 5 to 20 uM pretreated for 2 hrs followed by LPS stimulation and measured after 30 mins by Western blot analysis. It is filed as cell-based. To be noted: dose 5-20 µM, time 2.5 hrs. Summed up: as §1

The source made the active and inactive calls. The calls are words filed in the database; no cut-off is given here.

Regarding `CC(=O)N1CCN(CCOc2cc(=O)oc3ccccc23)CC1`, in [1], the inhibition entry is “inactive”. Besides, the outcome in [2], in series [3], in [5], in series [7], in series [8] and in [10] was Active. The result in [11] and in series [12] was Active. Also, the IC50 in series [4] is 6.51 µM. Further, the Activity entry in series [4] (time 24.5 hrs) is “Dose-Dependent Effect”; in series [9], “Non-Toxic”. Moreover, in series [6], the inhibition is -9.11%. Moreover, the inhibition entry in series [13] is “Active”.
